ANO1 block – inhibitors of mouse TMEM16A calcium-activated chloride channel. 1.2% of 310,000 active. Q8BHY3. normalized B-score (activity score, 25-100; higher = stronger inhibition) at 10 µM. AID 588511. HEK293 TMEM16A/YFP iodide influx fluorescence, ionomycin;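 active = ratio plate-corrected score three or more library SD toward inhibition, starting fluorescence score within five deviations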;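 also: score derived from kinetic fluorescence span divided by baseline fluorescence per well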
MC4R antag cAMP – blocks human MC4R cAMP signaling. MC4R-expressing cells, MTII-stimulated cAMP, LANCE TR-FRET. inhibition, % at 6.5 µM. 0.48% of 360,000 active. AID 540295;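 active = inhibition above its plate's cutoff, the mean of tested wells on that plate plus 3 SD, cut at about 29% in these data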;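 also: 0% = Melanotan II alone and 100% = Melanotan II plus saturating MCL0020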
Target sequence (P32245 whole entry, looked up): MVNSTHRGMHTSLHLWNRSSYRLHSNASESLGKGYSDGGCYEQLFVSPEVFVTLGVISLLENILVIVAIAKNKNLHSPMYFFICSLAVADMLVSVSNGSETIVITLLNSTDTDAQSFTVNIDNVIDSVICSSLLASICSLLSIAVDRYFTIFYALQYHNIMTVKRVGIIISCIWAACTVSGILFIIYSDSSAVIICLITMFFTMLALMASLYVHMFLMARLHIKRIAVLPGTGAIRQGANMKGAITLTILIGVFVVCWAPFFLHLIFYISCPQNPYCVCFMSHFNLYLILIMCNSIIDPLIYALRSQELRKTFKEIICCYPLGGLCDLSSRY
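Material – human MC4R-expressing U2OS cells · Repeats – no replicates · Detection – TR-FRET with Eu-cAMP and labeled anti-cAMP, 671 nm · Times – compound 30 min, challenge 1 h, detection 1 h · Compound – single nominal compound dose of 6.5 µM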
HTR2A ag – mouse HTR2A agonism via beta-arrestin recruitment | 0.66% of 360,000 active | AID 624169 | activation, % at 7.6 µM | CHO-K1 mHTR2A beta-arrestin complementation, luminescence; percent of 30 µM serotonin response | P35363;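 active = activation above a run cutoff, the mean activation of all tested compounds plus 3 SD, cut at about 14% in these data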;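 also: 0% = plate median of compound wells and 100% = 30 µM serotonin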
TMEM16A act – activators or potentiators of mouse TMEM16A chloride channel | Q8BHY3 | HEK293 TMEM16A/YFP-H148Q/I152L, iodide quench fluorescence; active compounds read low | B-score at 10 µM | 0.3% of 340,000 active;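 active = fluorescence-ratio B-score plate-corrected deviation score at least 3 library SD below zero, with starting fluorescence score within 5 deviations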;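 also: channel opened by trigger with iodide after compound preincubation; score built on the fluorescence ratio of max minus min over baseline; more negative score means more quench and so TMEM16A activation or potentiation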
beta cell repl – inducers of beta-cell replication in MIN6 cells; MIN6 cells proliferation, ATPlite luminescence, 48 h; cells starved in 0.2% serum; 100% = growth in 10% serum; proliferation, % at 10 µM; 0.29% of 330,000 active; AID 2380;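 active = compounds whose signal lies at least 3.5 SD above the mean of all wells on their plate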;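 also: 0% = DMSO-treated cells in low-serum medium and 100% = 10% serum control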
MC4R ag barr – human MC4R agonism via beta-arrestin | P32245 | U2OS MC4R beta-arrestin complementation, luminescence; percent of melanotan II response, DMSO zero | activation, % at 8.9 µM | 0.98% of 360,000 active | AID 540308;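 active = activation above a per-plate cutoff, the mean activation of sample wells on that plate plus 3 SD, cut at about 8% in these data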
MOR ag counter – activates human mu opioid receptor in HTR2A counterscreen | shares compounds with HTR2A ag | U2OS OPRM1 beta-arrestin PathHunter, luminescence; DMSO 0%, DAMGO 9.3 µM 100% | activation, % at 9.3 µM | 5.3% of 2,300 active;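 active = mean activation above the mean of DMSO-only wells plus 3 SD, cut at about 0.5% in these data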
m5-HT2A ag conf – mouse HTR2A agonism confirmed. shares compounds with HTR2A ag. CHO-K1 PathHunter beta-arrestin recruitment, luminescence; DMSO 0%, 30 µM serotonin 100%. activation, % at 7.6 µM. 19% of 2,300 active. AID 624381;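 active = mean activation across triplicates above the hit threshold derived in the original primary screen, cut at about 15% in these data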
Active calls of the source: *; i = inactive; . = not tested or not shown. This is a sample that favours compounds with a hit; in the whole collection about 3.4% have one here.

SMILES | ANO1 block | MC4R antag cAMP | HTR2A ag | TMEM16A act | beta cell repl | MC4R ag barr | MOR ag counter | m5-HT2A ag conf
CC1=C[C@@H]2c3cccc4[nH]cc(c34)C[C@H]2N(C)C1 | i | -10 | 28* | -14* | -2 | 1 | 0.8* | 144*
O=C(/C=C/c1ccccc1)c1c(O)n(CCc2ccccc2)c(=O)[nH]c1=O | i | 7 | 15* | i | -2 | -1 | -1 | 1
Nc1cc(N2CCNCC2)ccc1[N+](=O)[O-] | i | 1 | 42* | i | 1 | -1 | 0 | 28*
c1ccc(C2(N3CCCCC3)CCCCC2)cc1 | . | 11 | 1 | i | 0 | 1 | . | .
c1ccc(-c2nnc(C3CC(c4cccnc4)=NO3)o2)cc1 (stereo unspecified) | i | 5 | 3 | i | 5 | 0 | . | .
O=c1c2ccccc2nc(-c2cccs2)n1-c1ccccc1 | i | 0 | 2 | i | -1 | -2 | . | .
COP(=O)(OC)C(NC(=O)/C=C/c1ccccc1)C(Cl)(Cl)Cl (stereo unspecified) | i | 0 | 19* | i | -2 | -1 | -1 | -2
C[C@@H]1CCC2[C@@H](C)C(=O)O[C@@H]3OC4(C)CCC1[C@@]23OO4 (stereo partly specified) | . | . | . | . | -1 | . | . | .
COc1ccc2c(c1)c(C(=O)O)c(C)n2C(C)C | i | -5 | -3 | i | -4 | -1 | . | .
COC(=O)C1=C(c2cc3ccccc3o2)C[C@@H]2CC[C@H]1N2C(=O)NCCO | i | 2 | 0 | i | 4 | 0 | . | .
CC(NCc1ccc(Cl)c(Cl)c1)C(O)c1ccccc1 (stereo unspecified) | i | 12 | 16* | i | -3 | 7 | 0 | -4
CCC1C2CC3C4N(C)c5ccccc5C45CC(C2C5O)N3C1O (stereo unspecified) | . | 6 | 0 | . | . | 1 | . | .
CC(=O)OC(C)(C)/C=C/C(=O)C(C)(O)C1[C@H](O)C[C@@]2(C)C3CC=C4C(CC[C@@H](O)C4(C)C)[C@]3(CO)C(=O)C[C@]12C (stereo partly specified) | i | -5 | 25* | i | -3 | 1 | 0 | 4
O=C(O)C(Cl)(Cl)Cl | i | 11 | 23* | . | -2 | -1 | 0 | 4
C[C@]12CCC3C(CC[C@@H]4C[C@H](O)CC[C@]34C)C1CCC2=O (stereo partly specified) | . | 14 | 6 | i | -2 | 1 | . | .
OC(CN1CC=C(c2ccccc2)CC1)c1ccccc1 (stereo unspecified) | i | 8 | -3 | i | -2 | -1 | . | .
CCCn1c(C)c(C(=O)c2cccc3ccccc23)c2ccccc21 | i | -1 | 0 | i | -6 | 0 | . | .
O=C(NCNC(=O)NC1C(=O)NC(=O)N1CO)NC1C(=O)NC(=O)N1CO (stereo unspecified) | i | 8 | 17* | i | -1 | 0 | 0 | 1
CCCCc1ccc2[nH]cc(CCN)c2c1 | i | 2 | 26* | i | -4 | 5 | 0 | 50*
COc1ccc(CCNCc2ccsc2)cc1OC | i | 0 | 19* | i | -3 | -1 | -1 | 10
Cc1ccc(CC(=O)N2CCN(Cc3ccccc3)CC2)cc1 | i | 3 | 4 | i | -2 | -2 | . | .
Clc1ccccc1CN1CCN(c2ccccc2)CC1 | i | -4 | 27* | i | -1 | 0 | 0 | 53*
O=[N+]([O-])c1ccc(N2CCNCC2)cc1Sc1ccccn1 | i | -4 | 25* | i | -2 | 1 | -1 | 10
Fc1ccc(CCNCc2cccc(Cl)c2)cc1 | i | 2 | 24* | i | 0 | 0 | 0 | 7
CC(C)N1CCOC(c2ccc(O)c(O)c2)C1 (stereo unspecified) | . | . | 35* | . | . | . | -1 | 113*
SMILES | ANO1 block | MC4R antag cAMP | HTR2A ag | TMEM16A act | beta cell repl | MC4R ag barr | MOR ag counter | m5-HT2A ag conf
O=C1NCN(c2ccccc2)C12CCN(C(CCc1ccccc1)c1nnnn1C1CCCC1)CC2 (stereo unspecified) | . | . | 6 | . | . | . | . | .
C[C@@H]1CN([C@H](C)CO)C(=O)CCCn2nncc2CO[C@@H]1CN(C)C(=O)Oc1ccc2ccccc2c1 | . | 9 | 8 | . | . | 0 | . | .
CC(C)[C@@]1(NC(=O)[C@@H]2C[C@@H]3c4cccc5[nH]cc(c45)C[C@H]3N(C)C2)O[C@@]2(O)[C@@H]3CCCN3C(=O)[C@H](Cc3ccccc3)N2C1=O | i | 4 | 30* | i | -5 | -1 | 0 | 83*
CCOc1cccc(CNCCc2c(C)[nH]c3ccc(OC(F)(F)F)cc23)c1O | 100* | 8 | 27* | i | -5 | 17* | 1.2* | 22*
C[C@@H]1O[C@@H](O[C@@H]2C=C3CC[C@@H]4C(CC[C@]5(C)[C@@H](c6ccc(=O)oc6)CC[C@]45O)[C@@]3(C)CC2)[C@H](O)[C@H](O)[C@H]1O (stereo partly specified) | . | 11 | 18* | i | -2 | 38* | 6.3* | 9
COC(=O)C1=C(c2cccc(NC(C)=O)c2)C[C@@H]2CC[C@H]1N2C | . | -3 | 0 | i | -2 | 1 | . | .
Cc1cc(O)c2c(c1)C(=O)C13C(=C2O)C(=O)[C@H]2[C@@H](O)[C@@H]1[C@H]1[C@H](O)[C@@H]3C(=O)C3=C(O)c4c(O)cc(C)cc4C(=O)C312 (stereo partly specified) | i | -2 | -4 | i | -6 | -2 | . | .
COc1ccc(CCNCc2cccn2C)cc1 | i | 12 | 28* | i | -5 | 1 | 0.5* | 17*
COC(=O)C1=C(c2c(C)noc2C)C[C@@H]2CC[C@H]1N2C(=O)NCc1ccco1 | . | 3 | 8 | i | 0 | 0 | . | .
O=c1[nH]c(=O)n(Cc2ccccc2Cl)c(O)c1/C=C1/C=CC=N1 | i | -10 | 2 | i | -5 | -1 | . | .
COc1cc(C(=O)N/N=C/C23CC[C@@H](O)CC2(O)CC[C@@H]2[C@@H]3CCC3(C)C(C4=CC(=O)OC4)CCC23O)ccc1O (stereo partly specified) | i | 19 | 15* | i | 1 | 2 | 0 | -3
COc1ccc(C(c2nnnn2-c2ccc3c(c2)OCCO3)N2CCC(n3c(=O)[nH]c4ccccc43)CC2)cc1 (stereo unspecified) | . | . | 18* | . | . | . | . | 15*
Fc1ccccc1CNCCc1ccc2c(c1)OCO2 | i | 4 | 21* | i | -3 | -1 | -1 | 13
Clc1ccc(CNCCc2ccc3c(c2)OCO3)cc1 | i | -3 | 2 | i | 0 | -1 | . | .
Brc1ccc(Oc2ccc(Br)cc2Br)c(Br)c1 | . | 7 | -2 | i | -5 | 2 | . | .
CCCCCCCSc1cc(OC)c(CCNC)cc1OC | i | -5 | 46* | i | -4 | 8 | 0 | 17*
O=C([O-])c1ccc(-[n+]2c(-c3ccccc3)cc(-c3ccccc3)cc2-c2ccccc2)cc1 | i | 1 | -2 | i | -4 | 1 | . | .
CCOc1cc2c(cc1OCC)-n1cccc1C(c1cc(OC)ccc1F)NC2 (stereo unspecified) | i | 3 | 3 | i | -2 | 3 | . | .
